{"source": "ChEMBL document CHEMBL3600297", "about": "“N-Sulfonyl-aminobiaryls as Antitubulin Agents and Inhibitors of Signal Transducers and Activators of Transcription 3 (STAT3) Signaling” (J Med Chem, 2015)", "key": {"A549 [1]": {"tested_on": "A549", "assay": "Effect on G2/M phase in human A549 cells after 24 hrs by propidium iodide staining-based flow cytometric analysis", "format": "functional, cell-based", "summary_of_the_method": "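A549 given the indicated concentration for 24 h, fixed in 75% ethanol overnight at −20 °C, washed in cold PBS, 30 min in phosphate–citric acid buffer pH 7.8 at room temperature. Stained with propidium iodide buffer containing 0.1% Triton X-100 and RNase A; DNA content read on a FACScan.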"}, "ASPC1": {"tested_on": "ASPC1", "assay": "Cytotoxicity against human AsPC1 cells assessed as growth inhibition after 48 hrs by sulforhodamine B assay", "format": "functional", "conditions": "ASPC1, 48 h", "summary_of_the_method": "(§1)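 Seeded at (3−5) × 10^3 cells/well. A time-zero plate was TCA-fixed after attachment. Next day, cells got vehicle (0.1% DMSO) or a rising concentration gradient for 48 h, then 10% TCA fixation, 0.4% SRB in 1% AcOH, A515 read. GI50 taken relative to the time-zero absorbance; at least three independent runs, mean ± SD.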"}, "PC-3": {"tested_on": "PC-3", "assay": "Cytotoxicity against human PC3 cells assessed as growth inhibition after 48 hrs by sulforhodamine B assay", "format": "functional", "conditions": "PC-3, 48 h", "summary_of_the_method": "as §1"}, "[2]": {"assay": "Cytotoxicity against human Hep3B cells assessed as growth inhibition after 48 hrs by sulforhodamine B assay", "format": "functional, Hep 3B2", "summary_of_the_method": "as §1"}, "A549 [3]": {"tested_on": "A549", "assay": "Cytotoxicity against human A549 cells assessed as growth inhibition after 48 hrs by sulforhodamine B assay", "format": "functional", "conditions": "A549, 48 h", "summary_of_the_method": "as §1"}, "A549 [4]": {"tested_on": "A549", "assay": "Induction of microtubule destabilization in human A549 cells at 1 uM after 24 hrs by DAPI staining-based immunofluorescence confocal microscopic analysis", "format": "cell-based", "summary_of_the_method": "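A549 seeded sparsely on chamber slides and treated 24 h; cold MeOH fixation (−20 °C, 15 min), blocked with 0.1% Triton X-100 in PBS 30 min at 37 °C. Monoclonal anti-β-tubulin 1 h at 37 °C, then FITC anti-mouse IgG, DAPI nuclear counterstain; confocal imaging.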"}, "Tubulin (Sus scrofa) [5]": {"biological_target": "T1, Tubulin (Sus scrofa) (UniProt P02554+P02550)", "T1 sequence (P02550 whole entry, looked up)": "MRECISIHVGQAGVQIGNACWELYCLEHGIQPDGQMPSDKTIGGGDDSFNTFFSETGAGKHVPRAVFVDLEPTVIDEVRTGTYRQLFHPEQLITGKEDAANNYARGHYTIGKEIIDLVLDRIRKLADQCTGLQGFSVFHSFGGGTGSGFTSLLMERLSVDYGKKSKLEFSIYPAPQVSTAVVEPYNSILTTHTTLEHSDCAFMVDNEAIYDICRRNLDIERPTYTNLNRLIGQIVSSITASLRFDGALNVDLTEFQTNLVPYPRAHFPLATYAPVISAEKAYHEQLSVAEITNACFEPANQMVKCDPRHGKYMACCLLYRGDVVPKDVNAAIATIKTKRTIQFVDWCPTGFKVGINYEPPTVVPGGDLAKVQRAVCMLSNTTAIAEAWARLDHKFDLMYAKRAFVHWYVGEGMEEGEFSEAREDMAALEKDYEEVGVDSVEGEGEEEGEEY", "T1 sequence (P02554 whole entry, looked up)": "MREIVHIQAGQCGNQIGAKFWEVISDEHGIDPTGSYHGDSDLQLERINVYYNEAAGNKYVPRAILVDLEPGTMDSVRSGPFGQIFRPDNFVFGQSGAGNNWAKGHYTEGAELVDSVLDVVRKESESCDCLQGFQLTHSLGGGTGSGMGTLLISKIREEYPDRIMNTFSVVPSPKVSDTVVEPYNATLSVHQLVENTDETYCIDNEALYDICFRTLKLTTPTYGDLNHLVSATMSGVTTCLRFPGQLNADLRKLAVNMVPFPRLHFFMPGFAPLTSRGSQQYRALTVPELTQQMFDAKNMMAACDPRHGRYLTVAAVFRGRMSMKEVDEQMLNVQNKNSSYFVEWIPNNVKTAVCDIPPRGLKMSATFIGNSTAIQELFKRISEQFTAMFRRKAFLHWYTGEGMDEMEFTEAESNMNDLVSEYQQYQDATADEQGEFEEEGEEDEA", "assay": "Inhibition of porcine tubulin polymerization at 10 uM measured every min for 30 mins by spectrophotometric analysis", "format": "protein assay", "summary_of_the_method": "(§2)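 Cold porcine tubulin (>99% pure) in G-PEM buffer (80 mM PIPES, 2 mM MgCl2, 0.5 mM EGTA, 1 mM GTP, pH 6.9) with 15% glycerol, with or without compound. Kinetic turbidity at 340 nm, read each minute for 30 min at 37 °C. DMSO control.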"}, "Tubulin": {"biological_target": "Tubulin", "assay": "Displacement of [3H]-colchicine from tubulin (unknown origin) preincubated with protein for 1 hr followed by [3H]-colchicine addition measured after 3 hrs by scintillation counting analysis", "format": "protein-complex assay, Homo sapiens"}, "Tubulin (Sus scrofa) [6]": {"biological_target": "T1, Tubulin (Sus scrofa)", "assay": "Inhibition of porcine tubulin polymerization measured every min for 30 mins by spectrophotometric analysis", "format": "protein assay", "summary_of_the_method": "as §2"}}, "note": "Active and inactive are the calls of the source. No cut-off for these calls is given here.", "data": [{"smiles": "Cc1ccc(S(=O)(=O)OCC(=O)Nc2ccc(C(=O)O)c(O)c2)cc1", "values": [{"measurement": "Activity", "setting": "A549 [1]", "value": "inactive"}]}, {"smiles": "COc1ccc(S(=O)(=O)Nc2ccccc2-c2ccc(F)c(F)c2)cc1", "values": [{"measurement": "GI50", "setting": "ASPC1", "value": 0.28, "unit": "µM"}, {"measurement": "GI50", "setting": "PC-3", "value": 0.19, "unit": "µM"}, {"measurement": "GI50", "setting": "[2]", "value": 0.15, "unit": "µM"}, {"measurement": "GI50", "setting": "A549 [3]", "value": 0.3, "unit": "µM"}]}, {"smiles": "COc1ccc(S(=O)(=O)Nc2cccnc2Nc2ccc(O)cc2)cc1", "note": "[ABT-751]", "values": [{"measurement": "GI50", "setting": "ASPC1", "value": 4.11, "unit": "µM"}, {"measurement": "GI50", "setting": "PC-3", "value": 0.62, "unit": "µM"}, {"measurement": "GI50", "setting": "[2]", "value": 0.84, "unit": "µM"}, {"measurement": "GI50", "setting": "A549 [3]", "value": 5.33, "unit": "µM"}]}, {"smiles": "CC[C@]1(O)C[C@H]2CN(CCc3c([nH]c4ccccc34)[C@@](C(=O)OC)(c3cc4c(cc3OC)N(C=O)[C@H]3[C@@](O)(C(=O)OC)[C@H](OC(C)=O)[C@]5(CC)C=CCN6CC[C@]43[C@@H]65)C2)C1", "values": [{"measurement": "Activity", "setting": "A549 [4]", "value": "Active"}, {"measurement": "inhibition", "setting": "Tubulin (Sus scrofa) [5]", "value": "Active"}]}, {"smiles": "COc1ccc(S(=O)(=O)N(CCCl)c2ccccc2-c2ccc(C#N)cc2)cc1", "values": [{"measurement": "GI50", "setting": "ASPC1", "value": 4.79, "unit": "µM"}, {"measurement": "GI50", "setting": "PC-3", "value": 6.52, "unit": "µM"}, {"measurement": "GI50", "setting": "[2]", "value": 1.55, "unit": "µM"}, {"measurement": "GI50", "setting": "A549 [3]", "value": 1.5, "unit": "µM"}]}, {"smiles": "COc1ccc(S(=O)(=O)Nc2ccccc2-c2ccc(C#N)c(F)c2)cc1", "values": [{"measurement": "IC50", "setting": "Tubulin", "value": 0.67, "unit": "µM"}, {"measurement": "inhibition", "setting": "Tubulin (Sus scrofa) [6]", "value": "Dose-dependent effect"}]}]}
